Sampled rows, rich in hits. Any-hit rate of the full collection: about 1.9%.
CHRM5 agonist: agonists of human muscarinic M5 receptor (CHRM5) | activation, % at 3 µM | actives 0.19% (n = 360,000) | P08912 | CHO-K1 hM5 cells, Fluo-8 calcium fluorescence; 0% DMSO wells, 100% maximal acetylcholine response;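 active = activation above the run's mean over test compounds plus 3 SD, cut at about 23% in these data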;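 also: signal is peak over basal fluorescence ratio across the kinetic read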
Target sequence (P08912 whole entry, looked up): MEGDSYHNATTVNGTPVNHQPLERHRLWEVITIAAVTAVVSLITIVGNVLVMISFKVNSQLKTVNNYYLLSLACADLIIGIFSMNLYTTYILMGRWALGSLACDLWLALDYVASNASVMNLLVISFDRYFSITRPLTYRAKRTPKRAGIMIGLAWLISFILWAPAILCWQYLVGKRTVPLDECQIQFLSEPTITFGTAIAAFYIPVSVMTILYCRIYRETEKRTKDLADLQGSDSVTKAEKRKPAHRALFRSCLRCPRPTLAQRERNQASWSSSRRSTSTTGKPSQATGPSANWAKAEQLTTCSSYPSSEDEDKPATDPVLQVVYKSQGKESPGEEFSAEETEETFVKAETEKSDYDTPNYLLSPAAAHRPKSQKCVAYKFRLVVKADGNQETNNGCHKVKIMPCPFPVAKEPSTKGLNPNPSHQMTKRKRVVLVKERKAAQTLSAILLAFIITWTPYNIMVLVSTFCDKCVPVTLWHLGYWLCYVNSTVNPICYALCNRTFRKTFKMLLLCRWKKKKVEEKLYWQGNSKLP
M4 ag: agonists of human muscarinic M4 receptor (CHRM4); CHO-K1 hM4/Gqi5, Fluo-8 calcium fluorescence; vehicle 0%, full acetylcholine response 100%; P08173; activation, % at 3 µM; actives 0.14% (n = 360,000);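 active = activation above the run mean over all test wells plus 3 SD, cut at about 32% in these data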;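 also: peak over basal fluorescence ratio per well then scaled between controls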
M4 PAM: positive allosteric modulators of human muscarinic M4 receptor | activation, % at 3 µM | P08173 | actives 0.4% (n = 360,000) | CHO-K1 hM4/Gqi5, Fluo-8 calcium fluorescence, ACh EC20; 0% = ACh EC20, 100% = maximal ACh | AID 624126;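 active = activation above its plate's cutoff, the mean activation of sample wells plus 3 SD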
CHRM5 PAM: potentiates acetylcholine response at human M5 receptor. CHO-K1 hM5, Fluo-8 calcium, ACh EC20 PAM; 0% = ACh EC20, 100% = ACh EC100. activation, % at 3 µM. actives 0.3% (n = 360,000);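 active = activation above the run cutoff, the mean activation of all test compounds plus 3 SD, cut at about 18% in these data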
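Test system: CHO-K1 hM5 cells / Doses: single-point, 3 µM nominal / Times: Post-acetylcholine fluorescence recording 140 s / Technique: Fluo-8 calcium fluorescence / Measure: Max/basal fluorescence ratio as % of EC20–EC100 ACh window / Benchmarks: low control EC20 acetylcholine (0%), high control EC100 acetylcholine (100%) / Replicates: one well per compound, no replicates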
CHRM4 antagonist: CHRM4 antagonism in calcium assay. P08173. CHO-hM4 cells, ACh EC80, Fluo-8 calcium fluorescence. inhibition, % at 3 µM. actives 0.73% (n = 360,000);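 active = inhibition above its plate's cutoff, the mean inhibition of sample wells plus 3 SD, cut at about 27% in these data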
M5 antag: CHRM5 antagonism in calcium assay; inhibition, % at 3 µM; actives 0.59% (n = 360,000); CHO-hM5 cells, Fluo-8 calcium fluorescence, ACh EC80;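 active = inhibition above a per-plate cutoff, the mean of that plate's test compounds plus 3 SD, cut at about 27% in these data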
A number is an active result; i = inactive.

SMILES	CHRM5 agonist	M4 ag	M4 PAM	CHRM5 PAM	CHRM4 antagonist	M5 antag
O=C(c1cccs1)C1CN2CCC1CC2 (centres undefined)	i	i	i	i	i	i
Cc1[nH]c2ccc(OC(F)(F)F)cc2c1CCNCc1ccc(Cl)cc1	i	i	i	i	i	i
O=C(Nc1ccccc1)OC1CN=C(N[N+](=O)[O-])NC1 (centres undefined)	i	i	i	i	i	i
O=C(c1ccc(Cl)cc1)C1CCCN(Cc2cccc3ncccc23)C1 (centres undefined)	i	i	i	i	i	34.3
CN1CCC(OC(=O)Cc2ccccc2)CC1	i	i	i	i	i	i
COC(=O)C(O)(c1ccc(NC(=S)NC(=O)c2ccc(Cl)cc2Cl)c(C)c1)C(F)(F)F (centres undefined)	i	i	i	i	i	27.4
O=C(COc1ccc(Cl)cc1)NC1CN2CCC1CC2 (centres undefined)	i	i	i	i	i	37.5
CC(C)C/C(=N/O)c1cn(C)c2ccccc12	i	i	i	i	i	i
Cc1ccc2c(c1)C1CN(C)CCC1N2C(=S)Nc1cccnc1 (centres undefined)	i	i	i	i	i	i
Cc1ncc(CN2CCCC(C(=O)c3ccc(C(C)(C)C)cc3)C2)s1 (centres undefined)	i	i	i	i	i	29.0
N/C(=N\[N+](=O)[O-])NCCCC(NC(=O)CNC(=O)c1ccccc1)C(=O)O (centres undefined)	i	i	i	i	i	i
CCOC(=O)C(O)(c1ccc(NC(=S)NC(=O)c2ccc(Cl)cc2Cl)c(C)c1)C(F)(F)F (centres undefined)	i	40.1	i	i	30.9	37.4
Cc1nn(Cc2ccccc2Cl)c(Cl)c1C(=O)O	i	i	i	i	i	i
CC(C)(C)P(=O)(N1CCOCC1)N1CCOCC1	i	i	i	i	i	i
O=P(Oc1ccccc1)(N1CCOCC1)N1CCOCC1	i	i	15.5	i	i	i
COc1ccc(CCNC(=O)c2c(N)n(CCN3CCOCC3)c3nc4ccccc4nc23)cc1OC	i	i	i	i	i	34.5
CCOc1cccc(CNCCc2c(C)[nH]c3ccc(OC(F)(F)F)cc23)c1O	23.6	43.3	i	i	29.2	42.3
O=C(OC1CCN(CCCl)CC1)C(c1ccccc1)c1ccccc1	i	i	i	i	57.0	63.8
NC(Cc1ccccc1)c1csc(Nc2ccccn2)n1 (centres undefined)	i	i	i	i	i	i
C[C@@H]1O[C@@H](O[C@H]2C[C@@H](O)[C@]3(CO)[C@H]4[C@H](O)C[C@]5(C)[C@@H](C6COC(=O)C6)CC[C@]5(O)[C@@H]4CC[C@]3(O)C2)[C@H](O)[C@H](O)[C@H]1O (some centres undefined)	i	i	i	i	34.1	i
C[C@H]1OC[C@@H](C[N+](C)(C)C)O1	107.3	98.4	i	i	72.7	95.8
CN1CCN(C(=O)COc2ccc(S(=O)(=O)NC3CCCCC3)cc2Cl)CC1	i	i	i	20.6	i	i
COC1C(C)OC(OC2CC(C)(O)Cc3cc4c(c(O)c32)C(=O)c2c(O)cc3c(c2C4=O)OC2OC3(C)C(O)C(N(C)C)C2O)C(OC)C1(C)OC (centres undefined)	30.1	i	i	i	i	i
O=C(O)C1CN2CCC1CC2 (centres undefined)	36.5	i	i	i	i	i
C[C@@H]1O[C@@H](O[C@@H]2C=C3CC[C@@H]4C(CC[C@]5(C)[C@@H](c6ccc(=O)oc6)CC[C@]45O)[C@@]3(C)CC2)[C@H](O)[C@H](O)[C@H]1O (some centres undefined)	i	i	i	i	i	i
SMILES	CHRM5 agonist	M4 ag	M4 PAM	CHRM5 PAM	CHRM4 antagonist	M5 antag
C#CCOC(=O)C1=CCCN(C)C1	97.3	69.6	i	i	73.9	96.9
O=C(c1ccc(Cl)cc1)C1CCCN(Cc2cccc3cccnc23)C1 (centres undefined)	i	i	i	i	i	i
CCN(CC)CCN/N=C(\C)c1c(O)[nH]c(=O)[nH]c1=O	i	i	i	i	i	i
CCN(CC)c1ccc(/C=C2\C(=O)NC(=S)N(C)C2=O)o1	36.5	i	i	i	i	i
COC(=O)C(O)(c1ccc(NC(=S)NC(=O)c2ccc(Cl)cc2Cl)cc1)C(F)(F)F (centres undefined)	i	i	i	i	i	i
Cc1[nH]c2ccc(OC(F)(F)F)cc2c1CCNCc1cccc([N+](=O)[O-])c1	i	i	i	i	i	28.5
Cc1cc(C)c(S(=O)(=O)N2Cc3ccccc3-n3nncc3C2)c(C)c1	i	i	i	i	i	i
O=C(NC1CN2CCC1CC2)c1cccc(Cl)c1 (centres undefined)	i	i	i	i	i	i
CC1OC(C[N+](C)(C)C)CC1O (centres undefined)	101.6	70.7	i	i	30.4	94.7
CCCC1=C(C(=O)OCC)C2(C(=O)Nc3ccc(C)cc32)C(C#N)=C(N)O1 (centres undefined)	i	i	i	i	i	i
COC(=O)C(Cc1ccc(N(CCCl)CCCl)cc1)N=Cc1ccccc1O (centres undefined)	i	i	i	i	i	i
CCN(CC)c1ccc(/C=C2\C(=O)NC(=S)N(c3ccc(OC)cc3OC)C2=O)o1	33.7	i	i	i	i	i
C=C1N2CCC(CC2)C1(O)c1ccc(C)c(C)c1 (centres undefined)	i	i	i	i	i	33.4
COc1ccc(C(=O)NC(=S)N2C[C@H]3C[C@H](C2)c2cccc(=O)n2C3)cc1OC	i	i	i	i	i	i
COc1ccc(NS(=O)(=O)c2ccc(OCC(=O)N3CCN(C)CC3)cc2)cc1Cl	i	i	i	i	i	i
Cc1nn(Cc2ccc(Cl)cc2Cl)c(Cl)c1C(=O)O	i	i	21.1	i	i	i
CCOP(=S)(OCC)Oc1cc(C)oc(=O)c1	i	i	i	i	i	i
OCC(Cl)CCl (centres undefined)	i	i	i	i	i	i
CC1OC(OC2CC(O)C3(CO)C4C(O)CC5(C)C(C6=CC(=O)OC6)CCC5(O)C4CCC3(O)C2)C(O)C(O)C1O (centres undefined)	i	i	i	i	i	i
CCC1(C)OC(c2ccccc2)=C/C(=C/C=C2C(=O)NC(=O)NC2=O)O1 (centres undefined)	61.4	i	i	i	i	i

High-throughput results: PubChem BioAssay, The Scripps Research Institute Molecular Screening Center
